# Screening results from PubChem.
# A1 apoptosis 2: compounds inhibiting A1, read as caspase activation. MEF A1-2A-BIM cells, caspase-Glo luminescence, 3 h; percent of clofoctol response, DMSO zero. caspase activation, % (concentration not given with the values). 24,000 tested, under 10 active. AID 2465; in the data active = caspase activation above about 5.9%
#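 Material: mouse embryonic fibroblasts co-expressing A1 and BIM (A1-2A-BIM), primed for A1 dependence / Quantity: 2500 cells/well / Buffer or medium: RPMI-1640 growth medium with 10% FBS / Doses: 50 nL compound per well, pinned / Schedule: 3 h compound exposure at 37 °C / Signal: Caspase-Glo luminescence (DEVD substrate) / Measure: Caspase-3/7 activation, seen as rise in luminescence signal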
# T cruzi HTS: intracellular Trypanosoma cruzi inhibition; intracellular Trypanosoma cruzi in host cells, plate reader; activity score (inhibition), % at 5.01 µM; actives 4.9% (n = 22,000); AID 651903; in the data active = activity score above about 55%;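 also: parasites and compound incubated about four days before reading; 0% = median of neutral control wells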
# INS-1E rescue: rescue of cytokine-induced death in INS-1E beta cells | INS-1E cytokine-induced death, ATP luminescence, 48 h; normalised: neutral wells 0, positive control 100 | protection from cytokine-induced ATP loss, % at 10 µM | AID 488910 | actives 0.1% (n = 20,000);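 active = mean replicate protection from cytokine-induced ATP loss at least 50% and at least 75% of replicates each reaching 50%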
#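 Assay system: INS-1E rat cells / Quantity: 8000 cells per well / Medium: RPMI without phenol red, 5% FBS / Probe or stimulus: three-cytokine cocktail (IFN-γ, TNF-α, IL-1β) / Dosing: one compound concentration, pin transfer / Timing: 48 h co-treatment, 10 min post-lysis read / Technique: CellTiter-Glo luminescence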
# Starred values were filed as active, the others as inactive; · = no result shown. Many of the other results were omitted from the sample, so hits are more common in it than they were.
SMILES,A1 apoptosis 2,T cruzi HTS,INS-1E rescue
CC1(C)[C@H]2CC=C(/C=N\NC(=O)c3ccccc3O)[C@@H]1C2,-1,5,-9
CC(C)CNC(=O)[C@@]1(C)c2ccccc2C(=O)N(Cc2cc(F)cc(C(F)(F)F)c2)[C@H]1c1ccc(CO)cc1,-1,·,·
C[C@@H]1CN([C@H](C)CO)C(=O)c2cccc(NC(=O)c3ccc(-c4nccs4)cc3)c2O[C@H]1CN(C)Cc1ccc(Oc2ccccc2)cc1,0,81*,-22
C[C@H](CO)N1C[C@H](C)[C@H](CN(C)Cc2ccc3c(c2)OCO3)Oc2ccc(NC(=O)Nc3ccc4c(c3)OCO4)cc2CC1=O,1,13,-8
O=C(NO)c1cccc(C(=O)N/N=C/c2cc(O)ccc2[N+](=O)[O-])c1,·,-12,7
CC(C)(C)OC(=O)N1CCC[C@H]1/C=N/NC(=O)c1cccc(C(=O)NO)c1,·,-11,-1
O=C(N/N=C/c1ccc(N2CCCC2)cc1)c1ccccc1O,·,-17,-13
O=C(O)CCCCCCC(=O)N/N=C/c1ccc(N(c2ccccc2)c2ccccc2)cc1,0,·,·
C[C@H]1CN([C@@H](C)CO)C(=O)c2cccc(NS(=O)(=O)c3ccc(Cl)cc3)c2O[C@H]1CN(C)Cc1ccc(C(=O)Nc2ccccc2N)cc1,0,60*,8
C[C@H]1CN([C@@H](C)CO)C(=O)c2cc(NC(=O)Nc3ccc(C(F)(F)F)cc3)ccc2O[C@@H]1CN(C)S(=O)(=O)c1ccc(F)cc1,0,6,-7
O=C(NO)c1cccc(C(=O)N/N=C/c2cccc(O)c2)c1,-2,-18,7
COc1ccc(NC(=O)Nc2ccc3c(c2)C(=O)N([C@H](C)CO)C[C@H](C)[C@@H](CN(C)CC2CCCCC2)OCCCC[C@@H](C)O3)cc1,·,76*,-17
C[C@@H]1CCCCO[C@@H](CN(C)C(=O)Nc2ccc(C(F)(F)F)cc2)[C@@H](C)CN([C@H](C)CO)C(=O)c2cc(NC(=O)Cc3ccccc3)ccc2O1,·,59*,-5
Cc1cc(C(=O)Nc2cccc3c2O[C@H](CN(C)Cc2ccc(C(=O)Nc4ccccc4N)cc2)[C@H](C)CN([C@@H](C)CO)C3=O)n(C)n1,·,28,60*
C[C@H]1CN([C@@H](C)CO)C(=O)c2cccc(NC(=O)Nc3ccc(C(F)(F)F)cc3)c2O[C@@H]1CN(C)Cc1ccc(Cl)c(Cl)c1,0,77*,-27
O=C(N/N=C/[C@@H](O)[C@@H](O)[C@H](O)[C@H](O)CO)c1ccccc1O,1,-11,-11
CC(C)(C)OC(=O)NC1(/C=N/NC(=O)CCCCCC(=O)O)CCCC1,0,-15,4
Cc1ccc(S(=O)(=O)Nc2ccc3c(c2)C(=O)N([C@@H](C)CO)C[C@@H](C)[C@@H](CN(C)Cc2ccc(C(F)(F)F)cc2)O3)cc1,0,-7,·
C[C@H](CO)N1C[C@H](C)[C@H](CN(C)Cc2ccc(Cl)c(Cl)c2)Oc2c(NC(=O)c3ccncc3)cccc2C1=O,1,56*,-8
COc1ccc(CN(C)C[C@@H]2Oc3ccc(NS(=O)(=O)c4ccccc4)cc3CC(=O)N([C@@H](C)CO)C[C@@H]2C)cc1,·,17,4
CNC(=O)C1=C[C@@H](c2csc3ccccc23)C[C@@H](OCc2ccc(CO)cc2)O1,-1,·,·
C[C@H]1CN([C@@H](C)CO)C(=O)c2cccc(NC(=O)NC3CCCCC3)c2O[C@H]1CN(C)Cc1ccc(-c2ccccc2)cc1,·,-29,-19
NC(=O)COc1ccc(/C=N/NC(=O)c2cccc(C(=O)NO)c2)cc1,·,5,-6
O=C(NO)c1cccc(C(=O)N/N=C/c2ccccc2OCCO)c1,-1,-13,10
NNC(=O)c1ccc(COc2cc(Cl)ccc2Cl)o1,·,9,·
SMILES,A1 apoptosis 2,T cruzi HTS,INS-1E rescue
C[C@@H]1CCCCO[C@@H](CN(C)Cc2ccc(Cl)c(Cl)c2)[C@@H](C)CN([C@H](C)CO)C(=O)c2cc(NS(=O)(=O)c3cccs3)ccc2O1,-1,68*,-53
Cc1ccc(S(=O)(=O)Nc2ccc3c(c2)CC(=O)N([C@H](C)CO)C[C@H](C)[C@H](CN(C)Cc2ccc(C(F)(F)F)cc2)O3)cc1,·,34,-6
COc1ccc(S(=O)(=O)Nc2ccc3c(c2)C(=O)N([C@H](C)CO)C[C@H](C)[C@H](CN(C)Cc2ccc(C(F)(F)F)cc2)OCCCC[C@@H](C)O3)cc1,·,65*,1
COc1ccc(S(=O)(=O)Nc2ccc3c(c2)CC(=O)N([C@H](C)CO)C[C@@H](C)[C@@H](CN(C)Cc2ccc(-c4ccccc4)cc2)O3)cc1,1,72*,-16
C[C@H](CO)N1C[C@H](C)[C@@H](CN(C)S(=O)(=O)c2ccc(Cl)cc2)Oc2c(NC(=O)Nc3ccc(C(F)(F)F)cc3)cccc2C1=O,-1,33,-29
C[C@@H]1CN([C@@H](C)CO)C(=O)c2cccc(NC(=O)c3ccncc3)c2O[C@H]1CN(C)C(=O)Nc1cccc2ccccc12,0,9,12
C[C@H](CO)N1C[C@H](C)[C@H](CN(C)Cc2ccc(-c3ccccc3)cc2)Oc2ccc(NC(=O)Nc3ccc(C(F)(F)F)cc3)cc2CC1=O,·,65*,-39
Cc1ccc(/C=N/NC(=O)CCCCCC(=O)NO)o1,·,7,108*
COc1ccc(CN(C)C[C@@H]2Oc3ccc(NC(=O)Nc4cccc5ccccc45)cc3CC(=O)N([C@H](C)CO)C[C@H]2C)cc1,1,65*,-4
O=C(CCCCC(=O)N/N=C/c1cc(Br)cs1)NO,-1,13,9
C=CCNC(=O)[C@H]1[C@@H]2C(=O)O[C@@H](c3ccccc3)[C@@H](c3ccccc3)N2[C@@H](c2ccccc2OCCO)[C@]12C(=O)N(C(=O)OCCOC)c1ccc(C#CCC(C(=O)OC)C(=O)OC)cc12,0,·,·
O=C(CCCCCCC(=O)Nc1ccccc1O)N/N=C/c1ccccc1O,0,24,8
C[C@@H]1CN([C@H](C)CO)C(=O)c2cccc(NC(=O)c3cnccn3)c2O[C@H]1CN(C)Cc1ccc(Oc2ccccc2)cc1,·,33,-22
C[C@H]1CN([C@@H](C)CO)C(=O)c2cccc(NC(=O)C3CC3)c2O[C@H]1CN(C)Cc1ccc(Oc2ccccc2)cc1,·,-3,-6
C[C@H]1CN([C@@H](C)CO)C(=O)Cc2cc(NC(=O)Nc3ccccc3)ccc2O[C@H]1CN(C)Cc1ccc(C(=O)Nc2ccccc2N)cc1,0,69*,12
C[C@H](CO)N1C[C@H](C)[C@H](CN(C)Cc2ccc(C(F)(F)F)cc2)Oc2ccc(NC(=O)Nc3cccc4ccccc34)cc2CC1=O,·,79*,-39
O=C(N/N=C/c1ccc(O)c(O)c1)c1ccccn1,-7,·,·
O=C(CCCCCCC(=O)Nc1ccccc1O)N/N=C/c1cc(Br)cc(Br)c1O,0,34,5
C[C@H](CO)N1C[C@H](C)[C@H](CN(C)Cc2cccc(C(F)(F)F)c2)Oc2ncc(Br)cc2C1=O,0,24,·
COC(=O)c1cn(CC(=O)Nc2ccon2)nn1,-1,·,·
